Results reported in ChEMBL document CHEMBL1144028, “Novel 2,3-dihydro-1,4-benzoxazines as potent and orally bioavailable inhibitors of tumor-driven angiogenesis” (J Med Chem, 2008).
Converted amounts (≈) assume the structure as drawn.

Experiments:
[1] = target: Hepatocyte growth factor receptor (Homo sapiens, UniProt P08581); test: Inhibition of c-Met
[2] = target: Tyrosine-protein kinase Lck (Homo sapiens, UniProt P06239); test: Inhibition of Lck
[3] = test system: HUVEC; test: Inhibition of VEGF-induced proliferation of HUVEC cells; type: functional, cell-based; settings: Homo sapiens
Procedure, shortened: (§1)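 Human umbilical vein endothelial cell proliferation driven by VEGF or by FGF; IC50 is the mean of two or more separate determinations, each in duplicate.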

[4] = target: Vascular endothelial growth factor receptor 2 (Homo sapiens, UniProt P35968); test: Inhibition of KDR by HTRF assay
Vascular endothelial growth factor receptor 2, sequence (P35968 whole entry): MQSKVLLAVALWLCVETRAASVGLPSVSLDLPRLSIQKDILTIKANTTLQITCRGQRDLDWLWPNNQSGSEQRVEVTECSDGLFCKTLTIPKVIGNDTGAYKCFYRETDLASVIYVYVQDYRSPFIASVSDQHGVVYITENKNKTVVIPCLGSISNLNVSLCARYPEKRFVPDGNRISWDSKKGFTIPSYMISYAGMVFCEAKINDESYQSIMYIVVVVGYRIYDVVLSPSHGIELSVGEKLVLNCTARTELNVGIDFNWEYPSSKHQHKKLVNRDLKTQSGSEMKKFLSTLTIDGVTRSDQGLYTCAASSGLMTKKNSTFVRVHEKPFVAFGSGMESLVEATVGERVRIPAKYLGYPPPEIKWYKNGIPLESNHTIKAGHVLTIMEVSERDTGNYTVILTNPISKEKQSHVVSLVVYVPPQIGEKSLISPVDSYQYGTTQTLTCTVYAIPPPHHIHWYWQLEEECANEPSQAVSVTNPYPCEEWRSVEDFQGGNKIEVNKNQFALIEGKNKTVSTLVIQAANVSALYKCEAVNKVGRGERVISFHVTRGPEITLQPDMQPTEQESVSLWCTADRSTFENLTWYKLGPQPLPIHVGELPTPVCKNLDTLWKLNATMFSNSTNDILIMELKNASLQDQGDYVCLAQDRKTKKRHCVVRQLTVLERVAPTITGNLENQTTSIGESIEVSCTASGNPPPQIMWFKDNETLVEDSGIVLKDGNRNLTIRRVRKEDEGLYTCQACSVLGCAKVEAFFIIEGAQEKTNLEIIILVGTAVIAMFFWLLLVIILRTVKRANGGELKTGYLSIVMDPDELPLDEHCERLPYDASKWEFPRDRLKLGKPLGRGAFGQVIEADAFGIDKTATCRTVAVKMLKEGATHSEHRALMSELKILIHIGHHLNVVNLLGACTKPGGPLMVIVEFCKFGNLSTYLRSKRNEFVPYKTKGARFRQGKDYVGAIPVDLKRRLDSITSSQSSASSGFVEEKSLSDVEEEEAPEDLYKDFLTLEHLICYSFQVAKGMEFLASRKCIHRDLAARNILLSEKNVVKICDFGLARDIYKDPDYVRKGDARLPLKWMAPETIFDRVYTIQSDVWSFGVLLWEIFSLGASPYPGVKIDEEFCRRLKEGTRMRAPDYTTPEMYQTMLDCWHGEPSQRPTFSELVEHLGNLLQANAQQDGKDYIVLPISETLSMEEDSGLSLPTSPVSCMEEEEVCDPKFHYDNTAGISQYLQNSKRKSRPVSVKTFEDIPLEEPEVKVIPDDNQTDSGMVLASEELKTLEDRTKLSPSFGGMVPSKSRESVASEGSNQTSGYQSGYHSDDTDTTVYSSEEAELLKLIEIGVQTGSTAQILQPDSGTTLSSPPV
Procedure, shortened: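 KDR read by homogeneous time-resolved fluorescence with a biotinylated gastrin substrate. IC50 is the mean of two or more separate determinations, each in duplicate.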

[5] = test system: HUVEC; test: Inhibition of FGF-induced proliferation of HUVEC cells; type: functional, cell-based; settings: Homo sapiens; procedure, shortened: as §1
[6] = target: Angiopoietin-1 receptor (Homo sapiens, UniProt Q02763); test: Inhibition of Tie2
Angiopoietin-1 receptor, sequence (Q02763 whole entry): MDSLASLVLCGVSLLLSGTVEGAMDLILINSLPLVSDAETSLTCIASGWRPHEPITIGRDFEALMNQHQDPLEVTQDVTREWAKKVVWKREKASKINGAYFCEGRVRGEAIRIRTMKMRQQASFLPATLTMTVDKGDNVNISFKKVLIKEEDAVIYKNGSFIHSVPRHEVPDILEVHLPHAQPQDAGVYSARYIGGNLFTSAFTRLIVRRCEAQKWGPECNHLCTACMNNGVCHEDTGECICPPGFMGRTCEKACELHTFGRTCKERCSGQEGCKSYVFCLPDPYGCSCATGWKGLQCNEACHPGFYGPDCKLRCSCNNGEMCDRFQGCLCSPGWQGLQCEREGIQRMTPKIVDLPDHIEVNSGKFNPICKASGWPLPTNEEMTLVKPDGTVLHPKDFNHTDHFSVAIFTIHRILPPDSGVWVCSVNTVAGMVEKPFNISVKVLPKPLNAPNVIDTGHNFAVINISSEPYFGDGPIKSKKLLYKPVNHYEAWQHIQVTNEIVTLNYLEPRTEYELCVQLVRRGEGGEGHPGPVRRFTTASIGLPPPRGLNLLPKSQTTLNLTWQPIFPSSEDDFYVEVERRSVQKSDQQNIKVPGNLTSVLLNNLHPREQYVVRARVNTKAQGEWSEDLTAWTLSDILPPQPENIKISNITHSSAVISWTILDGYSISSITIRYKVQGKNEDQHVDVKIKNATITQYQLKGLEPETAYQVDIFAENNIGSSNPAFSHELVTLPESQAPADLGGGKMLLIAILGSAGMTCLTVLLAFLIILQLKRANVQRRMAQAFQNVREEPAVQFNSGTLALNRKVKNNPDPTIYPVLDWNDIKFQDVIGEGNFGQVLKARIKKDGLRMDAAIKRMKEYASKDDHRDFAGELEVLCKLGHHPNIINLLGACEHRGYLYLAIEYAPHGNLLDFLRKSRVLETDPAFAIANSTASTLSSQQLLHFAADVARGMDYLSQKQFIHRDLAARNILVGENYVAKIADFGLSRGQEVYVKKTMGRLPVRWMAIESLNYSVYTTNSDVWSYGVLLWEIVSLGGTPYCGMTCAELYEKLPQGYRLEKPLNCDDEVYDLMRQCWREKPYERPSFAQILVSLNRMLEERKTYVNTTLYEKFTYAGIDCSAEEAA

[7] = Solubility in 0.01 N HCl; type: physicochemical
Procedure, shortened: (§2)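 Equilibrium solubility measured in 0.01 N HCl, PBS (pH 7), and simulated intestinal fluid.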

[8] = Solubility in PBS at pH 7; type: physicochemical; procedure, shortened: as §2
[9] = Solubility in simulated intestinal fluid; type: physicochemical; procedure, shortened: as §2
[10] = Oral bioavailability in Sprague-Dawley rat at 2 mg/kg, po; type: ADME, organism-based; settings: in vivo
Procedure, shortened: (§3)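 Male Sprague Dawley rats; single dose, 0.5 mg/kg iv or 2 mg/kg po; mean pharmacokinetic parameters reported.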

[11] = AUC (0 to infinity) in Sprague-Dawley rat at 2 mg/kg, po; type: ADME, organism-based; design: time infinity, dose 2 mg/kg, route oral; settings: plasma; procedure, shortened: as §3
[12] = Half life in Sprague-Dawley rat at 0.5 mg/kg, iv; type: ADME, organism-based; design: dose 0.5 mg/kg, route intravenous; settings: in vivo; procedure, shortened: as §3
[13] = Tmax in Sprague-Dawley rat at 2 mg/kg, po; type: ADME, organism-based; design: dose 2 mg/kg, route oral; settings: in vivo; procedure, shortened: as §3
[14] = Metabolic stability in human liver microsomes; type: ADME, Microsome; settings: read-out: Stability
Procedure, shortened: (§4)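 In vitro stability on incubation with human or rat liver microsomal preparations.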

[15] = Volume of distribution at steady state in Sprague-Dawley rat at 0.5 mg/kg, iv; type: ADME, organism-based; design: dose 0.5 mg/kg, route intravenous; settings: in vivo, read-out: Vdss; procedure, shortened: as §3
[16] = Cmax in Sprague-Dawley rat at 2 mg/kg, po; type: ADME, organism-based; design: dose 2 mg/kg, route oral; settings: in vivo; procedure, shortened: as §3
[17] = Metabolic stability in rat liver microsomes; type: ADME, Microsome; settings: read-out: Stability; procedure, shortened: as §4
[18] = Clearance in Sprague-Dawley rat at 0.5 mg/kg, iv; type: ADME, organism-based; design: dose 0.5 mg/kg, route intravenous; settings: in vivo; procedure, shortened: as §3
[19] = AUC in VEGF-soaked disk implanted Sprague-Dawley rat at […]; type: ADME, organism-based; design: dose 0.16 mg/kg; settings: plasma, read-out: ED50
[20] = Cmax in VEGF-soaked disk implanted Sprague-Dawley rat at […]; type: ADME, organism-based; design: dose 0.16 mg/kg; settings: in vivo, read-out: ED50
[21] = 0.01 N HCl, read-out: Solubility
[22] = simulated intestinal fluid, read-out: Solubility

Tyrosine-protein kinase Lck, sequence (P06239 whole entry): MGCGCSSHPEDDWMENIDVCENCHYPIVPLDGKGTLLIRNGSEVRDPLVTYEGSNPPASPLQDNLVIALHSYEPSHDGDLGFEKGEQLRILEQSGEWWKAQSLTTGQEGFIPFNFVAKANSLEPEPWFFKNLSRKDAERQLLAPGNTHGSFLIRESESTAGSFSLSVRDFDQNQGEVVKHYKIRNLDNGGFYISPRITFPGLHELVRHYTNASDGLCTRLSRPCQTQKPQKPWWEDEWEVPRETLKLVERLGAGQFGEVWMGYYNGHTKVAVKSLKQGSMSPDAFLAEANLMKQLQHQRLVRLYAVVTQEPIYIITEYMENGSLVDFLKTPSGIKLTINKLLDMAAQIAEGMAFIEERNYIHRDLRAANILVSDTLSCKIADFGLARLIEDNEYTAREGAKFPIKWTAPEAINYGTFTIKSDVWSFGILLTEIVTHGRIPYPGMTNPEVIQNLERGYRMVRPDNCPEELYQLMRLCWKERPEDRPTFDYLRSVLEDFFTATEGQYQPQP
Hepatocyte growth factor receptor, sequence (P08581 whole entry): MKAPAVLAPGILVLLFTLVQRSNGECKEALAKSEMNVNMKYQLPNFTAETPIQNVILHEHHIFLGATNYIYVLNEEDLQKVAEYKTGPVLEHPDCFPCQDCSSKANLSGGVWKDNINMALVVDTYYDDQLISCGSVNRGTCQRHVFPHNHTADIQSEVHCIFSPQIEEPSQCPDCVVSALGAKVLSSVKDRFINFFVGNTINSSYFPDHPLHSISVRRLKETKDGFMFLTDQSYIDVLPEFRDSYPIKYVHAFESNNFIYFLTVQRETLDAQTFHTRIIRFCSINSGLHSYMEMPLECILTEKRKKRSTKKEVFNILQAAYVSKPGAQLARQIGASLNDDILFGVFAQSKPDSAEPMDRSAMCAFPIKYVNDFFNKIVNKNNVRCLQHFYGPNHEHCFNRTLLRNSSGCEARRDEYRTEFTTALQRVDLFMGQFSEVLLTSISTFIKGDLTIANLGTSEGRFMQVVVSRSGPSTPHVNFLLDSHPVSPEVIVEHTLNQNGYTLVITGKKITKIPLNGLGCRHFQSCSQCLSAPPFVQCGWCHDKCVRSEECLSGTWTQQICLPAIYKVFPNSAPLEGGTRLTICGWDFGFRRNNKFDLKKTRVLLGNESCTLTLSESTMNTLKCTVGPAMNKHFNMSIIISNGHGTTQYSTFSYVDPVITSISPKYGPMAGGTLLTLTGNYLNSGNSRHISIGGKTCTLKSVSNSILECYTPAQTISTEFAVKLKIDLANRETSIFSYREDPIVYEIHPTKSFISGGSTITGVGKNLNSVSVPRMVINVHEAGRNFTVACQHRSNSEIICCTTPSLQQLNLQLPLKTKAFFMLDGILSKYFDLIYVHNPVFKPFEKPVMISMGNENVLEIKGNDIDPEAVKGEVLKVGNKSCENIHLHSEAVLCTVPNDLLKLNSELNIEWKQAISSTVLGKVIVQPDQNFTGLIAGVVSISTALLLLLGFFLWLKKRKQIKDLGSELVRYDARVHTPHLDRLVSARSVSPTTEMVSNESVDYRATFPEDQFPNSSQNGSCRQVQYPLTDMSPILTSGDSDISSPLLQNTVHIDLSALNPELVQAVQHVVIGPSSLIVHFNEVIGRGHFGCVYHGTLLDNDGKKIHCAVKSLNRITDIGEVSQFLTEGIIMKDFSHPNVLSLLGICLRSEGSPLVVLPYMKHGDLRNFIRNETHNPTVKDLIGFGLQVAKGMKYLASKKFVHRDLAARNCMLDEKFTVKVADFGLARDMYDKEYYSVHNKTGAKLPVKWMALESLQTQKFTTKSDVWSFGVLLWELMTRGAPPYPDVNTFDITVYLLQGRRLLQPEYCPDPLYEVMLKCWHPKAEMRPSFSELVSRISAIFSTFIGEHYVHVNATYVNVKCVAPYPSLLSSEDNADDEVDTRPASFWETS

SMILES	IC50 [1] [nM]	IC50 [2] [nM]	IC50 [4] [nM]	IC50 [6] [nM]	solubility [7, 21] [µg/mL]	solubility [8] [µg/mL]	solubility [9, 22] [µg/mL]	IC50 [3] [nM]	IC50 [5] [nM]	also measured
COc1cc2nccc(Oc3ccc4c(c3)OCCN4C(=O)Nc3ccc(F)cc3)c2cc1OC	1100	90	3	1500	> 200	3.3 (≈ 6.94 µM)	41 (≈ 86.2 µM)	2	300	bioavailability [10]: 81%; AUC(0-inf) [11]: 2600 ng·h/mL; half-life [12]: 180 min; Tmax [13]: 2.7 h; microsomal CLint [14]: 17 µL/min/mg; Vd [15]: 2.1 L/kg; Cmax [16]: 410 ng/mL; microsomal CLint [17]: 74 µL/min/mg; clearance [18]: 13.7 mL/min/kg
COc1cc2nccc(Oc3ccc4c(c3)OCCN4C(=O)NCc3ccccc3)c2cc1OC	1600	500	53	> 4000	–	–	–	237	> 1100	–
COc1cc2nccc(Oc3ccc4c(c3)OCCN4C(=O)Nc3ccccc3)c2cc1OC	650	188	1	386	–	–	–	0.6	340	half-life [12]: 72 min; microsomal CLint [14]: 62 µL/min/mg; Vd [15]: 2.1 L/kg; microsomal CLint [17]: 122 µL/min/mg; clearance [18]: 30 mL/min/kg
CNC(=O)c1cccc2cc(Oc3ccnc4cc(OC)c(OC)cc34)ccc12	–	–	–	–	> 200	1.4 (≈ 3.6 µM)	3 (≈ 7.72 µM)	–	–	–
COc1cc2nccc(Oc3ccc4c(c3)OCCN4C(=O)Nc3ccccc3Cl)c2cc1OC	290	2200	19	2200	–	–	–	73	230	–
COc1cc2nccc(Oc3ccc4c(c3)OCCN4C(=O)Nc3ccc(Cl)cc3)c2cc1OC	–	–	–	–	–	–	–	–	–	bioavailability [10]: 95%; AUC(0-inf) [11]: 7900 ng·h/mL; solubility ([7]; buffer): 28 µg/mL (≈ 56.9 µM); half-life [12]: 384 min; AUC [19]: 2.8 µM·h; Tmax [13]: 3.3 h; microsomal CLint [14]: < 14 µL/min/mg; Vd [15]: 1.8 L/kg; Cmax [16]: 810 ng/mL; microsomal CLint [17]: 44 µL/min/mg; solubility ([9]; simulated gi fluid): 33 µg/mL (≈ 67.1 µM); Cmax [20]: 180 nM; clearance [18]: 4 mL/min/kg
COc1cc2nccc(Oc3ccc4c(c3)OCCN4C(=O)Nc3ccc(C)cc3)c2cc1OC	370	63	0.2	1000	> 200	< 1	22 (≈ 46.7 µM)	3	280	bioavailability [10]: 47%; AUC(0-inf) [11]: 1300 ng·h/mL; half-life [12]: 264 min; Tmax [13]: 1 h; microsomal CLint [14]: 31 µL/min/mg; Vd [15]: 2.8 L/kg; Cmax [16]: 300 ng/mL; microsomal CLint [17]: 104 µL/min/mg; clearance [18]: 12 mL/min/kg
COc1cc2nccc(Oc3ccc4c(c3)OCCN4C(=O)Nc3cccc(C)c3)c2cc1OC	350	–	–	–	–	–	–	0.6	190	–
COc1cc2nccc(Oc3ccc4c(c3)OCCN4C(=O)NC(C)C)c2cc1OC	1200	1000	40	> 4000	> 200	3 (≈ 7.08 µM)	14 (≈ 33.1 µM)	52	1100	–
COc1cc2nccc(Oc3ccc4c(C(=O)NC(C)C)cccc4c3)c2cc1OC	–	–	–	–	> 200	< 1	5.6 (≈ 13.4 µM)	–	–	–
COc1cc2nccc(Oc3ccc4c(C(=O)Nc5ccc(F)cc5)cccc4c3)c2cc1OC	–	–	–	–	67 (≈ 143 µM)	< 1	1.3 (≈ 2.77 µM)	–	–	–
CNC(=O)c1cc(Oc2ccc3c(c2)OCCN3C(=O)Nc2ccc(C)cc2)ccn1	> 4000	> 4000	62	> 4000	–	–	–	> 1000	> 1000	–

Now from value to compound, other results behind:

IC50 [1] [nM]	IC50 [2] [nM]	IC50 [4] [nM]	IC50 [6] [nM]	solubility [7, 21] [µg/mL]	solubility [8] [µg/mL]	solubility [9, 22] [µg/mL]	SMILES	IC50 [3] [nM]	IC50 [5] [nM]	also measured
> 4000	> 4000	77	> 4000	–	–	–	O=C(Nc1ccc(Cl)cc1)N1CCOc2cc(Oc3ncnc4[nH]ccc34)ccc21	230	> 1000	–
–	–	–	–	9.5 (≈ 19.6 µM)	< 1	36 (≈ 74.2 µM)	COc1cc2nccc(Oc3ccc4c(C(=O)Nc5cccc(Cl)c5)cccc4c3)c2cc1OC	–	–	–
–	–	–	–	> 200	< 1	9.4 (≈ 20.2 µM)	COc1cc2nccc(Oc3ccc4c(C(=O)Nc5ccc(C)cc5)cccc4c3)c2cc1OC	–	–	–
–	–	–	–	–	< 1	1.4 (≈ 2.89 µM)	COc1cc2nccc(Oc3ccc4c(C(=O)Nc5ccc(Cl)cc5)cccc4c3)c2cc1OC	8	–	–
> 4000	> 4000	26	> 4000	–	–	–	Cc1ccc(NC(=O)N2CCOc3cc(Oc4ncnc5[nH]ccc45)ccc32)cc1	230	> 1000	–
> 4000	2400	40	> 4000	> 200	46 (≈ 116 µM)	130 (≈ 329 µM)	CNC(=O)N1CCOc2cc(Oc3ccnc4cc(OC)c(OC)cc34)ccc21	100	370	–
460	18	1	260	–	–	–	COc1cc2nccc(Oc3ccc4c(c3)OCCN4C(=O)N[C@@H](C)c3ccccc3)c2cc1OC	3	300	half-life [12]: 138 min; microsomal CLint [14]: 543 µL/min/mg; Vd [15]: 1.4 L/kg; microsomal CLint [17]: 188 µL/min/mg; clearance [18]: 16.3 mL/min/kg
410	27	1	1600	–	–	–	COc1cc2nccc(Oc3ccc4c(c3)OCCN4C(=O)Nc3ccccc3C)c2cc1OC	45	910	–
230	4	1	9	120 (≈ 244 µM)	< 1	28 (≈ 56.9 µM)	COc1cc2nccc(Oc3ccc4c(c3)OCCN4C(=O)Nc3cccc(Cl)c3)c2cc1OC	0.4	220	–
> 4000	> 4000	58	> 4000	–	–	–	COc1cc2nccc(Oc3ccc4c(c3)OCCN4C(N)=O)c2cc1OC	280	1100	–
500	150	26	1500	–	–	–	COc1cc2nccc(Oc3ccc4c(c3)OCCN4C(=O)NCc3ccc(C)cc3)c2cc1OC	360	1100	–
> 4000	> 4000	95	> 4000	–	–	–	CNC(=O)c1cc(Oc2ccc3c(c2)OCCN3C(=O)Nc2ccc(Cl)cc2)ccn1	> 1000	> 1000	–
260	19	0.5	430	–	–	–	COc1cc2nccc(Oc3ccc4c(c3)OCCN4C(=O)Nc3ccc(C)cc3)c2cc1C(N)=O	1	300	bioavailability [10]: 28%; AUC(0-inf) [11]: 650 ng·h/mL; half-life [12]: 96 min; Tmax [13]: 2.3 h; microsomal CLint [14]: 62 µL/min/mg; Vd [15]: 1.4 L/kg; Cmax [16]: 160 ng/mL; microsomal CLint [17]: 96 µL/min/mg; clearance [18]: 14.3 mL/min/kg
210	78	40	> 4000	–	–	–	COc1cc2nccc(Oc3ccc4c(c3)OCCN4C(=O)N[C@H](C)c3ccccc3)c2cc1OC	250	1100	–
1400	1500	1	> 4000	–	–	–	CCNC(=O)N1CCOc2cc(Oc3ccnc4cc(OC)c(OC)cc34)ccc21	23	780	–
160	21	0.6	290	–	–	–	COc1cc2nccc(Oc3ccc4c(c3)OCCN4C(=O)Nc3ccc(Cl)cc3)c2cc1C(N)=O	1	290	bioavailability [10]: 46%; AUC(0-inf) [11]: 4500 ng·h/mL; half-life [12]: 156 min; Tmax [13]: 2.3 h; microsomal CLint [14]: 48 µL/min/mg; Vd [15]: 0.5 L/kg; Cmax [16]: 820 ng/mL; microsomal CLint [17]: 25 µL/min/mg; clearance [18]: 3.17 mL/min/kg
